16 compounds from ChEMBL document CHEMBL2440078, “Synthesis and biological evaluation of novel C-aryl d-glucofuranosides as sodium-dependent glucose co-transporter 2 inhibitors” (Bioorg Med Chem, 2013) can be followed below.

pEC50: −log10 of the molar value. Where only a bound is given, the exact number is not on record here.

The assay has as its target T1, Sodium/glucose cotransporter 2 (Homo sapiens, UniProt P31639).
T1 sequence (P31639 whole entry): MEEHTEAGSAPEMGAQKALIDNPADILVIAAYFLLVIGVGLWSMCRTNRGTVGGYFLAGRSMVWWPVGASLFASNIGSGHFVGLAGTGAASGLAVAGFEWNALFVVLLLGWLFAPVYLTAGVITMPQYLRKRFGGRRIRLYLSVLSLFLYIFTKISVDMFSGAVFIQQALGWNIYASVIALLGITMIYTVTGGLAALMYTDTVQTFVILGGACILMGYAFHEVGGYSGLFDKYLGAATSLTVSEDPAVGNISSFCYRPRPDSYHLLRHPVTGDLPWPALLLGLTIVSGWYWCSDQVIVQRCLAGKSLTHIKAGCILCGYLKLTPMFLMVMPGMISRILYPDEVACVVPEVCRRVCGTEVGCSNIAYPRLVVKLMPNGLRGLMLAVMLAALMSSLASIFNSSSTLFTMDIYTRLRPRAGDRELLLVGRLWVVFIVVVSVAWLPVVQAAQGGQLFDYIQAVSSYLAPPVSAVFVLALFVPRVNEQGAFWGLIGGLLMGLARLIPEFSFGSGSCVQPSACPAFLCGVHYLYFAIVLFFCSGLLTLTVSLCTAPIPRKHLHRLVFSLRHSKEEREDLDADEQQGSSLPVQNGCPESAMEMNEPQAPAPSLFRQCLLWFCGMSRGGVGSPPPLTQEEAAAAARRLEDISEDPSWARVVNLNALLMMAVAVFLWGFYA
Kind of assay: Inhibition of human SGLT2 expressed in CHO-K1 cells assessed as inhibition of [14C]-AMG uptake up to 120 mins by scintillation counting method. Type of assay: cell-based. The gist of the method:
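Uptake of 3 µM [¹⁴C]-AMG ± inhibitor at 37 °C, stopped with ice-cold KRH. Cells lysed in 0.1% SDS 24 h, then counted. Inhibition vs DMSO-only wells. EC₅₀ from sigmoidal fit, mean of ≥3 determinations.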
`CC(C)c1ccc(Cc2cc([C@@H]3O[C@H]([C@H](O)CO)[C@H](O)[C@H]3O)ccc2Cl)cc1`: the pEC50 is 4.48. On to `CCOc1ccc(Cc2cc([C@@H]3O[C@H]([C@H](O)CO)[C@H](O)[C@H]3O)ccc2C)cc1`, for which the pEC50 was 4.47. The same measure for `OC[C@@H](O)[C@H]1O[C@@H](c2ccc(Cl)c(Cc3ccc4c(c3)OCO4)c2)[C@H](O)[C@H]1O`: less than 4.30; for `COc1ccc2cc(Cc3cc([C@@H]4O[C@H]([C@H](O)CO)[C@H](O)[C@H]4O)ccc3Cl)ccc2c1`: 5.29; for `CCOc1ccc(Cc2cc([C@@H]3O[C@H]([C@H](O)CO)[C@H](O)[C@H]3O)c(OC)cc2Cl)cc1`: 4.34. On to `COc1ccc(Cc2cc([C@@H]3O[C@H]([C@H](O)CO)[C@H](O)[C@H]3O)ccc2Cl)cc1`, for which the pEC50 was 4.46. In the case of `COc1cc(Cl)c(Cc2ccc(C(C)C)cc2)cc1[C@@H]1O[C@H]([C@H](O)CO)[C@H](O)[C@H]1O` it was 4.68; in that of `COc1cccc(Cc2cc([C@@H]3O[C@H]([C@H](O)CO)[C@H](O)[C@H]3O)ccc2Cl)c1`, less than 4.30. In the case of `COc1ccccc1Cc1cc([C@@H]2O[C@H]([C@H](O)CO)[C@H](O)[C@H]2O)ccc1Cl` it was less than 4.30; in that of `CCOc1ccc(Cc2cc([C@@H]3O[C@H]([C@H](O)CO)[C@H](O)[C@H]3O)ccc2Cl)cc1`, less than 4.30; in that of `CCc1ccc(Cc2cc([C@@H]3O[C@H]([C@H](O)CO)[C@H](O)[C@H]3O)c(OC)cc2Cl)cc1`, 6.21.

For `OC[C@@H](O)[C@H]1O[C@@H](c2ccc(Cl)c(Cc3ccc(Oc4ccccc4)cc3)c2)[C@H](O)[C@H]1O`, the pEC50 was less than 4.30.

For `CSc1ccc(Cc2cc([C@@H]3O[C@H]([C@H](O)CO)[C@H](O)[C@H]3O)ccc2Cl)cc1`, the pEC50 was 5.43.

Consider `OC[C@@H](O)[C@H]1O[C@@H](c2ccc(Cl)c(Cc3ccc(F)cc3)c2)[C@H](O)[C@H]1O`, for which the pEC50 was less than 4.30. Turning to `CCc1ccc(Cc2cc([C@@H]3O[C@H]([C@H](O)CO)[C@H](O)[C@H]3O)ccc2C)cc1`, the pEC50 was 5.60. As to `Cc1ccc([C@@H]2O[C@H]([C@H](O)CO)[C@H](O)[C@H]2O)cc1Cc1ccc(C(C)C)cc1`, the pEC50 was 4.96.

A word on the pEC50: it is −log10 of the EC50, conventionally taken in molar units.
